From PubChem BioAssay
This is a sample that favours compounds with a hit; in the whole collection about 4.6% have one here.
TAAR1 antagonist – human TAAR1 antagonism; inhibition, % at 3 µM; 360,000 tested, 1.5% active; CHO RD-HGA16 TAAR1, Fluo-8 calcium fluorescence, antagonist; Q96RJ0;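 active = inhibition above a per-plate cutoff, the mean inhibition of test compounds on that plate plus 3 SD, cut at about 49% in these data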;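 also: 0% = DMSO plus EC80 beta-PEA response and 100% = DMSO alone without agonist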
Target sequence (Q96RJ0 whole entry, looked up): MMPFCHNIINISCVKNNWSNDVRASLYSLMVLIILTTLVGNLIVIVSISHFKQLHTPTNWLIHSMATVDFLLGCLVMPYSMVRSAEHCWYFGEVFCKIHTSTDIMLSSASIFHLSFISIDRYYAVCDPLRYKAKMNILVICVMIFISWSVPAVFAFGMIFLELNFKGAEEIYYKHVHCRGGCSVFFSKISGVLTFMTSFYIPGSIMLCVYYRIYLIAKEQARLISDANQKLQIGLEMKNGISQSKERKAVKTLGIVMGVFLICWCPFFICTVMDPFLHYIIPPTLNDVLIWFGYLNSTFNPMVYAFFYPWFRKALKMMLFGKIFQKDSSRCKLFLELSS
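System: CHO RD-HGA16 cells bearing hTAAR1. Reagent: EC80 β-phenethylamine stimulus. Schedule: seeding 17-24 h prior, 75-min 37 °C, 30-min RT dye loading. Signal: Fluo-8 intracellular calcium dye fluorescence, real-time kinetic reads. Read-out: % inhibition from peak post-agonist over basal fluorescence ratio. Benchmarks: vehicle wells and EC80 agonist wells. Replicates: n of 1.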
OX1R antag-1 – blocks the human orexin 1 receptor; O43613; CHO/OX1R cells, Fluo-8 calcium fluorescence, orexin A; inhibition, % at 5 µM; 330,000 tested, 0.43% active;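 active = inhibition above its plate's threshold, mean inhibition of all tested compounds on the plate plus 3 SD, cut at about 37% in these data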;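 also: 0% = orexin A challenge wells and 100% = SB-334867-A antagonist wells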
CHO parental Ca – counter-screen for OX1R antagonists: effect in parental CHO cells | AID 463079 | 330,000 tested, 0.63% active | parental CHO-K1, ATP-induced calcium, Fluo-8 fluorescence | inhibition, % at 5.6 µM;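 active = inhibition above that plate's mean sample inhibition plus 3 SD, cut at about 26% in these data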;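 also: 0% = ATP-challenged DMSO wells and 100% = DMSO wells without ATP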
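Assay system: untransfected parental CHO cell line. Also added: ATP agonist challenge. Dosing: one dose, 5.6 µM nominal. Measured by: Fluo-8 fluorescence. Read-out: % inhibition. Benchmarks: ATP wells versus no-ATP DMSO wells. Repeats: no replicates.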
GPR7 antag – human neuropeptides B/W receptor 1 antagonism; P48145; GPR7-expressing cells, fluorescence antagonist assay; inhibition, % at 4.4 µM; 290,000 tested, 1.1% active; in the data active = inhibition above about 16%, passing the limit was not always enough;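 also: cells stimulated with the agonist NPW; 0% = agonist with vehicle and 100% = vehicle without agonist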
Target sequence (P48145 whole entry, looked up): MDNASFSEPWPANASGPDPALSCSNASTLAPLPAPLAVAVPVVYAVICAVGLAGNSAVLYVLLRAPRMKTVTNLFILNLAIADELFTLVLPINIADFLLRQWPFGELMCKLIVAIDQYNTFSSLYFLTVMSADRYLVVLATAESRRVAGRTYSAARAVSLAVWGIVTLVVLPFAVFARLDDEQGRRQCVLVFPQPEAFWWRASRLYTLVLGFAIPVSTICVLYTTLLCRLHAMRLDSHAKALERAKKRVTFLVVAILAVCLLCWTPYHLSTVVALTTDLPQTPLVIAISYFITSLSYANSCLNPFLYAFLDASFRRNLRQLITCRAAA
TAAR1 ag – human TAAR1 agonism; Q96RJ0; CHO RD-HGA16 TAAR1, Fluo-8 calcium fluorescence; vehicle wells 0%, saturating PEA agonist 100%; activation, % at 3 µM; 360,000 tested, 0.99% active;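 active = activation above the mean activation of all test compounds in the run plus 3 SD, cut at about 38% in these data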
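Assay system: CHO-derived RD-HGA16 cells with stable Gα16 and human TAAR1; timing: 17-24 h seeding, 75 min 37 °C dye, 30 min RT; read-out: % activation from peak over basal fluorescence ratio, DMSO-to-PEA scaled; measured by: kinetic Fluo-8 calcium fluorescence; benchmarks: low control DMSO, high control PEA (EC100); doses: 3 µM single concentration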
OX1R antag-2 – blocks the human orexin 1 receptor. O43613. OX1R-expressing cells, FRET antagonist read-out. inhibition, % at 6.6 µM. 330,000 tested, 1.8% active; in the data active = inhibition mostly above about 38%, no sharp cut-off; inactive = mostly below about 40%;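 also: 0% = agonist challenge alone and 100% = reference antagonist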
GPR7 antag cf – confirmation of human GPR7 antagonists | shares compounds with GPR7 antag | inhibition, % at 4.4 µM | 2,400 tested, 52% active | GPR7-expressing cells, calcium fluorescence antagonist mode; in the data active = inhibition above about 24%;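 also: stimulated with the GPR7 agonist NPW; 0% = agonist plus vehicle and 100% = vehicle alone without agonist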
MCHR1 antag – MCHR1 (human) antagonism in GPR7 counter-screen. shares compounds with GPR7 antag. MCHR1-expressing cells, fluorescence antagonist assay. inhibition, % at 4.4 µM. 2,400 tested, 62% active; in the data active = inhibition above about 22%;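 also: 0% = vehicle with agonist and 100% = vehicle without agonist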
TAAR1 ag confirm – human TAAR1 agonism, confirmed; shares compounds with TAAR1 ag; CHO RD-HGA16 TAAR1, Fluo-8 calcium fluorescence; scaled: DMSO 0%, maximal phenethylamine 100%; activation, % at 3 µM; 2,400 tested, 82% active; AID 651783;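 active = activation above a cutoff set at the run's mean compound activation plus 3 SD, cut at about 39% in these data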
Ga16 nonsel ag – nonselective agonism, TAAR1 counter-screen; shares compounds with TAAR1 ag; CHO-Ga16 parental, Fluo-8 calcium fluorescence; normalized to maximal ATP response, DMSO zero; activation, % at 3 µM; 2,400 tested, 50% active; AID 651787;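 active = activation above the run cutoff, the mean activation over all tested wells plus 3 SD, cut at about 12% in these data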;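 also: 0% = DMSO wells and 100% = maximal ATP response on the peak over basal ratio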
TAAR1 desensitize – TAAR1 response desensitization, agonist counter-screen. shares compounds with TAAR1 ag. CHO RD-HGA16 hTAAR1, Fluo-8 calcium, beta-PEA response inhibition. 2,400 tested, 46% active. inhibition, % at 3 µM;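 active = inhibition above the run cutoff, the mean inhibition of all test compounds plus 3 SD, cut at about 49% in these data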;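 also: beta-PEA stimulus applied at its EC80; loss of beta-PEA calcium signal after compound pretreatment read as receptor desensitization; 0% = DMSO with beta-PEA at EC80 and 100% = DMSO alone without agonist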
Ga16 antag count – nonselective Ga16 antagonist in TAAR1 agonist counter-screen; 2,400 tested, 39% active; shares compounds with TAAR1 ag; inhibition, % at 3 µM; AID 651952; CHO-Ga16 ATP-induced calcium, Fluo-8 fluorescence;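 active = inhibition above the plate's mean compound inhibition plus 3 SD, computed per plate, cut at about 22% in these data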;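 also: 0% = EC80 ATP with DMSO and 100% = DMSO wells without ATP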
Starred values were filed as active, the others as inactive; / = no result given.

SMILES	TAAR1 antagonist	OX1R antag-1	CHO parental Ca	GPR7 antag	TAAR1 ag	OX1R antag-2	GPR7 antag cf	MCHR1 antag	TAAR1 ag confirm	Ga16 nonsel ag	TAAR1 desensitize	Ga16 antag count
CC1(c2ccc(OC(F)F)cc2)NC(=O)N(CC(=O)Nc2ccccc2)C1=O (configuration not stated)	98.7*	52.0*	49.3*	88.7*	147.8*	1.0	84.8*	83.7*	138.6*	92.4*	100.6*	72.5*
CCc1ccc(Cn2nnc(C(=O)Nc3ccc(OC)cc3OC)c2N)cc1	10.2	13.6	2.6	25.3*	72.3*	19.7	42.0*	18.7	59.9*	22.4*	25.4	20.1
CC(=O)Nc1ccc(S(=O)(=O)N2CCSC2c2ccccc2)cc1 (configuration not stated)	-0.2	-13.1	10.6	-4.9	21.4	19.9	/	/	/	/	/	/
c1ccc(CNc2ncnc3c2cnn3Cc2ccccc2)cc1	6.5	-7.7	3.1	27.7*	101.6*	18.8	53.5*	50.7*	82.2*	46.5*	48.4	25.3*
O=C(Nc1ccccc1)Nc1ccno1	5.4	3.0	-22.7	26.8*	48.3*	-3.3	6.5	5.6	86.7*	2.9	67.2*	13.5
O=C1/C(=C\c2cc(Cl)c(O)c(Cl)c2)SC(=S)N1Cc1ccccc1	97.2*	/	/	59.6*	110.9*	/	99.9*	110.7*	187.7*	258.1*	107.1*	106.2*
Cc1ccc(NC2=C(Cl)C(=O)OC2OC(=O)c2ccccc2)c(C)c1 (configuration not stated)	11.9	-2.7	-1.4	-1.6	2.8	12.1	/	/	/	/	/	/
COc1ccc(-c2coc3cc(OC4OC(CO)C(O)C(O)C4O)cc(O)c3c2=O)cc1 (configuration not stated)	-10.9	-17.4	-0.1	/	1.9	5.0	/	/	/	/	/	/
COc1ccc(CNCCC(c2ccccc2)c2ccc3c(c2)OCO3)cc1 (configuration not stated)	30.5	11.1	10.4	40.7*	59.5*	0.7	45.8*	64.2*	57.6*	30.3*	61.7*	36.8*
Cc1ccc(/C=N/n2c(C)nc3ccccc3c2=O)o1	14.4	-16.4	-8.0	-10.3	0.7	26.1	/	/	/	/	/	/
N/C(Cc1cccc2ccccc12)=N\OC(=O)c1cccs1	/	-9.1	-7.7	-1.9	/	11.1	/	/	/	/	/	/
Cc1ccc(O)c(NC(=S)NC(=O)Cc2ccc(Cl)cc2)c1	105.6*	107.2*	99.3*	99.0*	155.3*	-13.2	99.5*	106.5*	140.1*	117.2*	106.2*	101.7*
CC(=O)Nc1ccc(/C=N/N2C(=O)NC(C)(c3ccc(OC(F)F)cc3)C2=O)cc1 (configuration not stated)	97.4*	53.4*	36.5*	39.0*	139.7*	-10.3	98.4*	99.4*	137.9*	104.6*	104.4*	92.5*
O=C(Oc1coc(CSc2ncccn2)cc1=O)c1ccc(Br)o1	11.9	-2.1	-1.5	-12.9	0.0	11.0	/	/	/	/	/	/
CCCCOc1ccc(Br)cc1/C(C)=N/NC1=NCCN1	7.7	-25.5	7.2	24.1*	57.5*	11.6	35.6*	60.2*	65.5*	10.0	26.9	7.5
CC(C)C[C@H]1COCCS(=O)(=O)N1Cc1ccccc1F	9.6	-22.7	-19.6	/	7.7	18.7	/	/	/	/	/	/
Nc1c(C(=O)NCc2ccc3c(c2)OCO3)nnn1Cc1ccc(Br)cc1	48.5	-3.6	11.7	23.7*	65.5*	-16.4	26.8*	21.0	101.9*	46.5*	76.3*	38.3*
CCOC(=O)c1ccc(NC(=O)COc2ccccc2CNCCc2ccccc2)cc1	35.7	-4.0	-1.8	31.3*	81.0*	6.7	46.5*	73.3*	111.3*	22.8*	85.3*	27.3*
COc1ccc(OCc2nn3c(Cn4cnc5ccccc54)nnc3s2)cc1	6.9	4.4	-9.1	-7.9	11.5	8.1	/	/	/	/	/	/
Cc1ccccc1OCC(=O)N(CC(C)C)c1c(N)n(CC(C)C)c(=O)[nH]c1=O	-13.6	-8.6	-0.5	-4.8	0.8	7.3	/	/	/	/	/	/
COc1cccc(NC(=O)c2nnn(Cc3ccc(Br)cc3F)c2N)c1	52.5*	32.7	20.6	24.3*	58.8*	3.0	52.9*	52.7*	75.9*	32.0*	58.8*	36.1*
CC1(C)Oc2cc3oc(C(=O)O)cc(=O)c3cc2-c2ccccc21	-15.2	/	/	/	2.6	/	/	/	/	/	/	/
CC(=O)Nc1cccc(C(=O)/C=C/c2ccc(N(C)C)cc2)c1	57.8*	100.3*	81.6*	29.5*	127.1*	20.6	60.4*	61.6*	81.4*	96.4*	70.8*	75.0*
Cc1ccc(N/C=C2\CCCCC2=O)nc1	-9.0	5.2	-1.1	-1.9	-0.4	-0.2	/	/	/	/	/	/
CCCCCNCC(=O)Nc1cccc(C(=O)Nc2cccc(C(F)(F)F)c2)c1	49.7*	-12.1	-1.5	25.0*	72.3*	2.2	50.2*	81.2*	75.8*	46.5*	56.3*	45.9*
O=C(NCCCN1CCC(Cc2ccccc2)CC1)c1ccc(CS(=O)c2ccccc2Cl)o1 (configuration not stated)	-9.0	/	/	/	4.3	/	/	/	/	/	/	/
COC(=O)C(NC(=O)c1ccccc1Cl)(Nc1ncc(S(=O)(=O)c2ccc([N+](=O)[O-])cc2)s1)C(F)(F)F (configuration not stated)	43.2	19.7	2.4	34.3*	87.8*	17.1	55.9*	42.5*	57.2*	26.8*	43.2	28.6*
